Measurements as given in article PMC10975593 (ACS Omega, 2024).
Read-outs that look alike come from different tables or passages of the source.

Key:
[1] = tested on: Escherichia coli; assay: Disc diffusion antimicrobial test; assay type: cell-based; settings: Escherichia coli, 24 h, read-out: zone of inhibition (diameter of inhibition)
In short: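 Disc diffusion on nutrient agar, test compound at 100 μg/mL with DMSO as solvent. Plates incubated at 37 °C for 24 h after inoculation, then zone of inhibition measured and compared with standards. Controls were DMSO, amoxicillin, ciprofloxacin and tetracycline.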

[2] = tested on: NCI-H23; assay: NCI 60-cell line screen; assay type: cell-based, human; settings: for GI50 / IC50 / CC50: Homo sapiens; for GI50 / IC50: NCI-H23; for CC50: NCI-H23, read-out: LC50; for TGI: NCI-H23, non-small cell lung cancer
[3] = tested on: TK-10; assay: NCI 60-cell line screen; assay type: cell-based, human; settings: for GI50 / IC50 / CC50: Homo sapiens; for GI50 / IC50: TK-10; for CC50: TK-10, read-out: LC50; for TGI: TK-10, renal cancer
In short: (§1)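 Test compounds were submitted to the National Cancer Institute and run under NCI's standard 60-cell-line protocols. Read-outs were taken from percent-growth versus log-concentration curves.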

[4] = tested on: PC-3; assay: NCI 60-cell line screen; assay type: cell-based, human; settings: for GI50 / IC50 / CC50: Homo sapiens; for GI50 / IC50: PC-3; for CC50: PC-3, read-out: LC50; for TGI: PC-3, prostate cancer
In short: as §1

[5] = tested on: SK-MEL-2; assay: NCI 60-cell line screen; assay type: cell-based, human; settings: for GI50 / IC50 / CC50: Homo sapiens; for GI50 / IC50: SK-MEL-2; for CC50: SK-MEL-2, read-out: LC50; for TGI: SK-MEL-2, melanoma
In short: as §1

[6] = tested on: SNB-19; assay: NCI 60-cell line screen; assay type: cell-based, human; settings: for GI50 / IC50 / CC50: Homo sapiens; for GI50 / IC50: SNB-19; for CC50: SNB-19, read-out: LC50; for TGI: SNB-19, CNS cancer
In short: as §1

[7] = tested on: SK-MEL-5; assay: NCI 60-cell line screen; assay type: cell-based, human; settings: for GI50 / IC50 / CC50: Homo sapiens; for GI50 / IC50: SK-MEL-5; for CC50: SK-MEL-5, read-out: LC50; for TGI: SK-MEL-5, melanoma
In short: as §1

[8] = tested on: MCF-7; assay: NCI 60-cell line screen; assay type: cell-based, human; settings: for GI50 / IC50 / CC50: Homo sapiens; for GI50 / IC50: MCF7; for CC50: MCF7, read-out: LC50; for TGI: MCF-7, breast cancer
[9] = tested on: NCI 60 cell line panel; assay: NCI 60-cell line inhibition, range over panel; assay type: cell-based; settings: Homo sapiens; for GI50: read-out: GI50, range over cell lines; for IC50: read-out: IC50, range over cell lines
[10] = tested on: OVCAR-8; assay: NCI 60-cell line screen; assay type: cell-based, human; settings: for GI50 / IC50 / CC50: Homo sapiens; for GI50 / IC50: OVCAR-8; for CC50: OVCAR-8, read-out: LC50; for TGI: OVCAR-8, ovarian cancer
In short: as §1

[11] = tested on: CCRF-CEM; assay: NCI 60-cell line screen; assay type: cell-based, human; settings: for GI50 / IC50 / CC50: Homo sapiens; for CC50: read-out: LC50; for TGI: leukemia
[12] = tested on: HCT-116; assay: NCI 60-cell line screen; assay type: cell-based, human; settings: for TGI: HCT-116, colon cancer; for GI50 / IC50 / CC50: Homo sapiens; for GI50 / IC50: HCT-116; for CC50: HCT-116, read-out: LC50
[13] = tested on: NCI-H322M; assay: NCI 60-cell line screen; assay type: cell-based, human; settings: for GI50 / IC50 / CC50: Homo sapiens; for CC50: read-out: LC50; for TGI: non-small cell lung cancer
[14] = tested on: MDA-MB-231/ATCC; assay: NCI 60-cell line screen; assay type: cell-based, human; settings: for GI50 / IC50 / CC50: Homo sapiens; for GI50 / IC50: MDA-MB-231; for CC50: MDA-MB-231, read-out: LC50; for TGI: MDA-MB-231/ATCC, breast cancer
[15] = tested on: OVCAR-5; assay: NCI 60-cell line screen; assay type: cell-based, human; settings: for GI50 / IC50 / CC50: Homo sapiens; for GI50 / IC50: OVCAR-5; for CC50: OVCAR-5, read-out: LC50; for TGI: OVCAR-5, ovarian cancer
In short: as §1

[16] = target: PIK3CD/PIK3R1 (p110 δ/p85 α) (Homo sapiens, UniProt O00329); assay: Kinase selectivity for OMS14; assay type: biochemical
Sequence of PIK3CD/PIK3R1 (p110 δ/p85 α) (O00329 whole entry): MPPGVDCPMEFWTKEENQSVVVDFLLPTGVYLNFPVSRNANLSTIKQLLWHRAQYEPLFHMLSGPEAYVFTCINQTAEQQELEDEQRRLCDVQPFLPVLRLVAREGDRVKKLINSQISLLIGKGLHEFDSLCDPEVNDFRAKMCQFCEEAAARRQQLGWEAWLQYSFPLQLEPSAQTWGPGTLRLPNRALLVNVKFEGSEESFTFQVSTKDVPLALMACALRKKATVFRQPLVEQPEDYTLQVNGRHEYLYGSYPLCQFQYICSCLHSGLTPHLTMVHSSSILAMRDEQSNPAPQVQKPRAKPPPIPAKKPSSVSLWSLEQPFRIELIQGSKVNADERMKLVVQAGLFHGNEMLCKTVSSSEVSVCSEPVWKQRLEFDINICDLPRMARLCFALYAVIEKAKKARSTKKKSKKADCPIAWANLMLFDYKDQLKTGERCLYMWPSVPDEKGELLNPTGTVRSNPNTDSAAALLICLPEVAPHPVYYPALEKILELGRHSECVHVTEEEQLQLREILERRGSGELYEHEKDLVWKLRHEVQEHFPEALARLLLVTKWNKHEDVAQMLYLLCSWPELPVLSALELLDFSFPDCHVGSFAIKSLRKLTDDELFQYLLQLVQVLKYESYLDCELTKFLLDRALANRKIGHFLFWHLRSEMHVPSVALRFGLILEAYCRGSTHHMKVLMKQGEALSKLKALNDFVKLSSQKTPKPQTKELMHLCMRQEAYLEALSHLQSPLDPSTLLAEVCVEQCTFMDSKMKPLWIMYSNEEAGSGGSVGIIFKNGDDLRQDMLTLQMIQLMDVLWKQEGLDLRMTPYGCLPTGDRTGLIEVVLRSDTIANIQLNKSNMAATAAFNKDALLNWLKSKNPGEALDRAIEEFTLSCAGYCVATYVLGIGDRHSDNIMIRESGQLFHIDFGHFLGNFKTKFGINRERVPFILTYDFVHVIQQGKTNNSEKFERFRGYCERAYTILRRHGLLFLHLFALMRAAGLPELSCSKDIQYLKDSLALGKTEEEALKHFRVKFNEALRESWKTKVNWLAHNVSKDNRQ
Sequence of PIK3CD/PIK3R1 (p110 δ/p85 α) (P27986 whole entry partner): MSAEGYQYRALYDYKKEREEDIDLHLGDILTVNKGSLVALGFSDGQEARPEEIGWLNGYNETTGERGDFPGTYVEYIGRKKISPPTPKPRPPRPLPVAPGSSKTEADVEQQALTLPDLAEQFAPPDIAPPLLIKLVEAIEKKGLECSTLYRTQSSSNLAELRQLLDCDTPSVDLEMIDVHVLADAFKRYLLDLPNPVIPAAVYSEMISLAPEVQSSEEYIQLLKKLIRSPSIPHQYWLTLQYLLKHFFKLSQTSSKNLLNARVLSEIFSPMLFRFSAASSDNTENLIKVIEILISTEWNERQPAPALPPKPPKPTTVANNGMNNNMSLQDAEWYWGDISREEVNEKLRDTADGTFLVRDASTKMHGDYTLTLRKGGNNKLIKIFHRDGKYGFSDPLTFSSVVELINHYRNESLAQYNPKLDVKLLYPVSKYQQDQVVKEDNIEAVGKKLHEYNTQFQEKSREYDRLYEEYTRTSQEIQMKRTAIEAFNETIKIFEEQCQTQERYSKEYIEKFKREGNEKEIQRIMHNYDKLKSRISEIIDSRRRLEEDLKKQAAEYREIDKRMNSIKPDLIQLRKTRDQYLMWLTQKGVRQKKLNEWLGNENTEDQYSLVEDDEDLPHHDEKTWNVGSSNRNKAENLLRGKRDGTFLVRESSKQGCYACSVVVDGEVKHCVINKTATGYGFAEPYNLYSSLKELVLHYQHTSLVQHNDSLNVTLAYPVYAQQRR

[17] = tested on: MCF-7 cancer cell line; assay: MTT assay; assay type: cell-based; settings: Homo sapiens, MCF7, 72 h
In short: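 A549 in DMEM and MCF-7 in RPMI, each with 10% heat-inactivated FBS, 1% penicillin/streptomycin and 2 mmol/L glutamine at 37 °C, 5% CO2. Seeded at 2000 (A549) or 10,000 (MCF-7) cells/well and attached 24 h. Then 72 h with test compound at varying concentrations. MTT (5 mg/mL stock) added for 4 h at 37 °C, formazan dissolved in DMSO, absorbance read at 450/540 nm. Triplicates in three separate experiments.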

[18] = target: PKN2 (PRK2) (Homo sapiens, UniProt Q16513); assay: Kinase selectivity for OMS14; assay type: biochemical
[19] = target: CDK1/cyclin B (Homo sapiens, UniProt P06493); assay: Kinase selectivity for OMS14; assay type: biochemical
Sequence of CDK1/cyclin B (P06493 whole entry): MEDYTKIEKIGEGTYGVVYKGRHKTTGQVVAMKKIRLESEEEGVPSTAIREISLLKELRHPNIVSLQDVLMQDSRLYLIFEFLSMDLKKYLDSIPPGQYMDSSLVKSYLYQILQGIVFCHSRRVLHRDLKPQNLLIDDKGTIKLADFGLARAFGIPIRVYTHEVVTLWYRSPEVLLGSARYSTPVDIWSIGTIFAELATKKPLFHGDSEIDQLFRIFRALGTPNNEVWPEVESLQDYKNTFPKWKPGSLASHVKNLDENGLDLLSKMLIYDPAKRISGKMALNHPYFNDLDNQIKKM
Sequence of CDK1/cyclin B (P14635 whole entry, further chain): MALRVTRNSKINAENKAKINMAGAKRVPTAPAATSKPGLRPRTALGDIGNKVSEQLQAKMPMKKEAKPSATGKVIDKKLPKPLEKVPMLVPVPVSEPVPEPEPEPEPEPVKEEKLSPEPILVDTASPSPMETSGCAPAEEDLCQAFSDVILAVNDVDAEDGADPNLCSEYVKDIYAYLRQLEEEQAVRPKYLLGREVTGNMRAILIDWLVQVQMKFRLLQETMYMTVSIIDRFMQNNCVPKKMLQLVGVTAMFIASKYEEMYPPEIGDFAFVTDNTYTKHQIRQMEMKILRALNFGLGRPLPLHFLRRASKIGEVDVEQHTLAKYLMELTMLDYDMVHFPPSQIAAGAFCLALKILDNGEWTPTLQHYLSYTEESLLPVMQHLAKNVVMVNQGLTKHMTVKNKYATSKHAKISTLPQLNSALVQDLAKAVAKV

[20] = target: AKT3 (PKB γ) (Homo sapiens, UniProt Q9Y243); assay: Kinase selectivity for OMS14; assay type: biochemical
Sequence of AKT3 (PKB γ) (Q9Y243 whole entry): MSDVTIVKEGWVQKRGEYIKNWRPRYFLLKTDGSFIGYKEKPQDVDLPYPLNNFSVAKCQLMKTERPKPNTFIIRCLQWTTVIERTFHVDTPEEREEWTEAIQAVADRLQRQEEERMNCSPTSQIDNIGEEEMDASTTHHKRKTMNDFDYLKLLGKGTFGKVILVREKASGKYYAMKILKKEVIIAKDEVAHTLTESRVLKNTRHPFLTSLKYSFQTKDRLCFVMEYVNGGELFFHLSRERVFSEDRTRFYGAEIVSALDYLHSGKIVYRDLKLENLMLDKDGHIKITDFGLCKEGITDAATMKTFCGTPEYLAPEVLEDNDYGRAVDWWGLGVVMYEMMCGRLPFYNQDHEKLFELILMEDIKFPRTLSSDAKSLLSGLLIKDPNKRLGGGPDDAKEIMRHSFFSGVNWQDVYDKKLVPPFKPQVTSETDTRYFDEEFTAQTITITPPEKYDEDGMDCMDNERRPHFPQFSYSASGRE

[21] = target: AKT1 (PKB α) (Homo sapiens, UniProt P31749); assay: Kinase selectivity for OMS14; assay type: biochemical
Sequence of AKT1 (PKB α) (P31749 whole entry): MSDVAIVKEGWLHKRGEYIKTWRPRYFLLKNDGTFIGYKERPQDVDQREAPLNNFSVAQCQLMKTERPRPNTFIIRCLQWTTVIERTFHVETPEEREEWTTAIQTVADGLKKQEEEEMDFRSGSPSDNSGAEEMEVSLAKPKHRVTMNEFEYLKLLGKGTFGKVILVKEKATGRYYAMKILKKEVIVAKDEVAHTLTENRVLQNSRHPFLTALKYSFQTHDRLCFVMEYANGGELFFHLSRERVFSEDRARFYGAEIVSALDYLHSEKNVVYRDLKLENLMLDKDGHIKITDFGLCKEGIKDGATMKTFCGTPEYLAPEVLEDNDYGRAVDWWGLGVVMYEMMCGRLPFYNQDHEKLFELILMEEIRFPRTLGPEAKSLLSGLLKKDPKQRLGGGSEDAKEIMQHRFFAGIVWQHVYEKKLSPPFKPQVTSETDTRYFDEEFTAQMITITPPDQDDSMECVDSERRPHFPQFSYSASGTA

[22] = target: PIK3CA E542 K/PIK3R1 (p110 α E542 K/p85 α) (Homo sapiens, UniProt P42336, E542K); assay: Kinase selectivity for OMS14; assay type: biochemical
Sequence of PIK3CA E542 K/PIK3R1 (p110 α E542 K/p85 α) (P42336 whole entry E542K): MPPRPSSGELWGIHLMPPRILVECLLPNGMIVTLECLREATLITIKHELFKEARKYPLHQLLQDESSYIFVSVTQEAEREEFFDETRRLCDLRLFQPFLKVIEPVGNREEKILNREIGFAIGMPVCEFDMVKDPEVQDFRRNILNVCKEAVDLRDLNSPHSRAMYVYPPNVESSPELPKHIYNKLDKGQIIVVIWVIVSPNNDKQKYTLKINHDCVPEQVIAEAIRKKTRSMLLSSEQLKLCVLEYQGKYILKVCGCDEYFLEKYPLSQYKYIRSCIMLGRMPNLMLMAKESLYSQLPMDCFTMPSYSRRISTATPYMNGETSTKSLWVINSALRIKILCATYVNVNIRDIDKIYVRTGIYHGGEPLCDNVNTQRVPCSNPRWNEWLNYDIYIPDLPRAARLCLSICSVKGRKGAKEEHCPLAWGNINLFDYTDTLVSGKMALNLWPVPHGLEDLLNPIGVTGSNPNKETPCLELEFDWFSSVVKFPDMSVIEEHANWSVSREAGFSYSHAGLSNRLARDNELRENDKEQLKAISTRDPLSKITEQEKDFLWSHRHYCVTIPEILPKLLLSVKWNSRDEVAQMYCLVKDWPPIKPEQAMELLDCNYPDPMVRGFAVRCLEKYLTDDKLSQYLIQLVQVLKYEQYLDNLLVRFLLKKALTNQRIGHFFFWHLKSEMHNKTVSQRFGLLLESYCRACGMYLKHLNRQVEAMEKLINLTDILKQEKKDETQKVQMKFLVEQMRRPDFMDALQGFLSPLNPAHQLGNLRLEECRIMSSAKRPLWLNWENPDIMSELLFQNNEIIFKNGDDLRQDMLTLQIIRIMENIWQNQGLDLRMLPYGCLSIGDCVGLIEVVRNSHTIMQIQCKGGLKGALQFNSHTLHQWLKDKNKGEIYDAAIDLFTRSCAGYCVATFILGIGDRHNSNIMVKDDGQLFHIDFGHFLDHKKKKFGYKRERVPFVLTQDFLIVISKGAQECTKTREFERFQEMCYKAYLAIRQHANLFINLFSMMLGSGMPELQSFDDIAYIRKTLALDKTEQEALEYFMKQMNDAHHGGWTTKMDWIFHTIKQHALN
Sequence of PIK3CA E542 K/PIK3R1 (p110 α E542 K/p85 α) (P27986 whole entry partner): as the sequence (P27986 whole entry partner) above

[23] = read-out: % of inhibition (mean)
[24] = read-out: % of inhibition, point 1
[25] = read-out: % of inhibition, point 2

O=C(CNc1ccc([N+](=O)[O-])cc1)Nc1nc2ccccc2s1 [OMS5, N-(1,3-benzothiazol-2-yl)-2-(4-nitroanilino)acetamide]
zone of inhibition at 100 µg/mL [1]: 0 mm | GI50 [2]: 1 µM | IC50 [2]: 2.1 µM | CC50 [2]: 7.8 µM | TGI [2]: 2.8 µM | GI50 [3]: 1.5 µM | IC50 [3]: 10 µM | CC50 [3]: > 100 µM | TGI [3]: 15 µM | GI50 [4]: 1.6 µM | IC50 [4]: 2.8 µM | CC50 [4]: > 100 µM | TGI [4]: 45 µM | GI50 [5]: 1.3 µM | IC50 [5]: 3 µM | CC50 [5]: 6.3 µM | TGI [5]: 2.8 µM | GI50 [6]: 1 µM | IC50 [6]: 2.6 µM | CC50 [6]: 95.5 µM | TGI [6]: 10 µM | GI50 [7]: 1.6 µM | IC50 [7]: 2.9 µM | CC50 [7]: 5.5 µM | TGI [7]: 3 µM | GI50 [8]: 0.4 µM | IC50 [8]: 0.5 µM | CC50 [8]: 74.1 µM | TGI [8]: 10 µM | GI50 [9]: 0.36 to 2.3 µM | IC50 [9]: 0.44 to 12 µM | GI50 [10]: 0.6 µM | IC50 [10]: 0.9 µM | CC50 [10]: > 100 µM | TGI [10]: 22 µM | GI50 [11]: 0.9 µM | IC50 [11]: 2.3 µM | CC50 [11]: > 100 µM | TGI [11]: 50 µM | TGI [12]: 11 µM | GI50 [12]: 0.4 µM | IC50 [12]: 0.4 µM | CC50 [12]: 45.7 µM | GI50 [13]: 1.1 µM | IC50 [13]: 2.5 µM | CC50 [13]: 28.8 µM | TGI [13]: 4.1 µM | GI50 [14]: 1 µM | IC50 [14]: 2.3 µM | CC50 [14]: 8.3 µM | TGI [14]: 2.9 µM | GI50 [15]: 1 µM | IC50 [15]: 2.5 µM | CC50 [15]: 46.8 µM | TGI [15]: 5.4 µM

O=C(CN1CCN(CC(=O)Nc2nc3ccccc3s2)CC1)Nc1ccc([N+](=O)[O-])cc1 [OMS14, N-(benzo[d]thiazol-2-yl)-2-(4-(2-((4-nitrophenyl)amino)-2-oxoethyl)piperazin-1-yl)acetamide]
zone of inhibition at 100 µg/mL [1]: 0 mm | GI50 [2]: 1.6 µM | IC50 [2]: 3.2 µM | CC50 [2]: 8.9 µM | TGI [2]: 3.8 µM | GI50 [3]: 2.2 µM | IC50 [3]: 6.2 µM | CC50 [3]: > 100 µM | TGI [3]: 7.1 µM | GI50 [4]: 3 µM | IC50 [4]: 4.4 µM | CC50 [4]: > 100 µM | TGI [4]: 20.9 µM | inhibition at 100 µM [16, 23]: 65% | inhibition at 100 µM [16, 24]: 66% | inhibition at 100 µM [16, 25]: 64% | IC50 [17]: 22.1 µM | inhibition at 100 µM [18, 23]: 10% | inhibition at 100 µM [18, 24]: 11% | inhibition at 100 µM [18, 25]: 8% | inhibition at 100 µM [19, 23]: 24% | inhibition at 100 µM [19, 24]: 23% | inhibition at 100 µM [19, 25]: 25% | GI50 [5]: 1.8 µM | IC50 [5]: 3.5 µM | CC50 [5]: 6.9 µM | TGI [5]: 3.5 µM | inhibition at 100 µM [20, 23]: 28% | inhibition at 100 µM [20, 24]: 27% | inhibition at 100 µM [20, 25]: 29% | inhibition at 100 µM [21, 23]: 14% | inhibition at 100 µM [21, 24]: 11% | inhibition at 100 µM [21, 25]: 17% | GI50 [6]: 2.8 µM | IC50 [6]: 4.9 µM | CC50 [6]: > 100 µM | TGI [6]: 12.3 µM | inhibition at 100 µM [22, 23]: 34% | inhibition at 100 µM [22, 24]: 33% | inhibition at 100 µM [22, 25]: 36% | GI50 [7]: 1.7 µM | IC50 [7]: 3.2 µM | CC50 [7]: 6.3 µM | TGI [7]: 3.3 µM | GI50 [8]: 2.8 µM | IC50 [8]: 4.1 µM | CC50 [8]: 61.7 µM | TGI [8]: 7.8 µM | GI50 [9]: 0.66 to 3.02 µM | IC50 [9]: 0.81 to 9.1 µM | GI50 [10]: 1.4 µM | IC50 [10]: 2.4 µM | CC50 [10]: > 100 µM | TGI [10]: 4.3 µM | GI50 [11]: 2.5 µM | IC50 [11]: 4 µM | CC50 [11]: > 100 µM | TGI [11]: 17.4 µM | TGI [12]: 10.5 µM | GI50 [12]: 0.7 µM | IC50 [12]: 0.8 µM | CC50 [12]: 52.5 µM | GI50 [13]: 1.9 µM | IC50 [13]: 3.7 µM | CC50 [13]: 40.7 µM | TGI [13]: 5.5 µM | GI50 [14]: 1.9 µM | IC50 [14]: 3.9 µM | CC50 [14]: 18.2 µM | TGI [14]: 4.7 µM | GI50 [15]: 1.5 µM | IC50 [15]: 3.2 µM | CC50 [15]: 57.5 µM | TGI [15]: 4.8 µM
